Where “and” joins values, the source holds several entries; their conditions need not be identical. Equal entries are not always repeated.
The compounds below were run on Fibroblast (assay: Multiplex assay against human fibroblast). Details: 12 h, 1 µM, compound concentration 1 uM.
Format: toxicity, cell-based
Procedure, shortened: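 Per cents of healthy-nucleus cells form the tubulin, mitochondrial-mass and membrane-permeability phenotype values. Live cells were stained at seeding with Hoechst33342, BioTracker Green Microtubule Cytoskeleton Dye, MitoTracker Red and Annexin V Alexa Fluor 680. After compound addition they were imaged on a CQ1 microscope at 37°C and 5% CO2, and CellPathfinder machine-learning gating split them into Hoechst high-intensity objects or normal cells, normal cells into healthy, pyknosed or fragmented nuclei, and pyknosed cells into mitotic or apoptotic.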

Structure (SMILES)	Population Apoptotic (%)	Population Fragmented Nuclei (%)	Population Healthy Nuclei (%)	Population Hoechst High Intensity Objects (%)	Population Membrane Permeable-Phenotype (%)	Population Mitochondria Different-Phenotype (%)	Population Mitotic Cells (%)	Population Normal (%)	Population Pyknosed Nuclei (%)	Population Tubulin-Different-Phenotype (%)
O=C(Nc1cc(-c2ccccc2)nn1-c1ccccc1F)c1ccc([N+](=O)[O-])cc1	28% and 32%	17% and 19%	71% and 55%	2% and 8%	1% and 4%	1% and 9%	71% and 67%	97% and 91%	10% and 25%	22% and 53%
Cc1sc2c(c1C)C(c1ccc(Cl)cc1)=N[C@@H](CC(=O)NCCCCCCCCNC(=O)COc1cccc3c1C(=O)N(C1CCC(=O)NC1=O)C3=O)c1nnc(C)n1-2 (some centres not stated)	57% and 42%	–	72% and 34%	3% and 6%	–	–	42% and 57%	96% and 93%	16% and 31%	25% and 66%

Same assay, conditions: 12 h, 1 µM, compound concentration 1 uM

Structure (SMILES)	Total Cell Count
O=C(Nc1cc(-c2ccccc2)nn1-c1ccccc1F)c1ccc([N+](=O)[O-])cc1	138 and 160
Cc1sc2c(c1C)C(c1ccc(Cl)cc1)=N[C@@H](CC(=O)NCCCCCCCCNC(=O)COc1cccc3c1C(=O)N(C1CCC(=O)NC1=O)C3=O)c1nnc(C)n1-2 (some centres not stated)	118 and 94

Same assay, conditions: 12 h, 10 µM, compound concentration 10 uM

Structure (SMILES)	Population Apoptotic (%)	Population Fragmented Nuclei (%)	Population Healthy Nuclei (%)	Population Hoechst High Intensity Objects (%)	Population Membrane Permeable-Phenotype (%)	Population Mitochondria Different-Phenotype (%)	Population Mitotic Cells (%)	Population Normal (%)	Population Pyknosed Nuclei (%)	Population Tubulin-Different-Phenotype (%)
O=C(Nc1cc(-c2ccccc2)nn1-c1ccccc1F)c1ccc([N+](=O)[O-])cc1	28% and 45%	10% and 25%	66% and 47%	2% and 6%	1% and 6%	4% and 3%	71% and 54%	97% and 93%	22% and 26%	48% and 77%
Cc1sc2c(c1C)C(c1ccc(Cl)cc1)=N[C@@H](CC(=O)NCCCCCCCCNC(=O)COc1cccc3c1C(=O)N(C1CCC(=O)NC1=O)C3=O)c1nnc(C)n1-2 (some centres not stated)	54% and 44%	13% and 27%	56% and 27%	11% and 17%	1% and 7%	19% and 26%	45% and 55%	88% and 82%	30% and 45%	50% and 69%

Same assay, conditions: 12 h, 10 µM, compound concentration 10 uM

Structure (SMILES)	Total Cell Count
O=C(Nc1cc(-c2ccccc2)nn1-c1ccccc1F)c1ccc([N+](=O)[O-])cc1	170 and 149
Cc1sc2c(c1C)C(c1ccc(Cl)cc1)=N[C@@H](CC(=O)NCCCCCCCCNC(=O)COc1cccc3c1C(=O)N(C1CCC(=O)NC1=O)C3=O)c1nnc(C)n1-2 (some centres not stated)	171 and 115

Same assay, conditions: 24 h, 1 µM, compound concentration 1 uM

Structure (SMILES)	Population Apoptotic (%)	Population Fragmented Nuclei (%)	Population Healthy Nuclei (%)	Population Hoechst High Intensity Objects (%)	Population Membrane Permeable-Phenotype (%)	Population Mitochondria Different-Phenotype (%)	Population Mitotic Cells (%)	Population Normal (%)	Population Pyknosed Nuclei (%)	Population Tubulin-Different-Phenotype (%)
O=C(Nc1cc(-c2ccccc2)nn1-c1ccccc1F)c1ccc([N+](=O)[O-])cc1	53% and 50%	16% and 25%	74% and 53%	2% and 7%	0% and 6%	0% and 2%	46% and 50%	97% and 92%	9% and 20%	18% and 52%
Cc1sc2c(c1C)C(c1ccc(Cl)cc1)=N[C@@H](CC(=O)NCCCCCCCCNC(=O)COc1cccc3c1C(=O)N(C1CCC(=O)NC1=O)C3=O)c1nnc(C)n1-2 (some centres not stated)	56% and 65%	20% and 41%	53% and 32%	10% and 3%	–	–	44% and 35%	89% and 96%	26% and 25%	25% and 72%

Same assay, conditions: 24 h, 1 µM, compound concentration 1 uM

Structure (SMILES)	Total Cell Count
O=C(Nc1cc(-c2ccccc2)nn1-c1ccccc1F)c1ccc([N+](=O)[O-])cc1	135 and 156
Cc1sc2c(c1C)C(c1ccc(Cl)cc1)=N[C@@H](CC(=O)NCCCCCCCCNC(=O)COc1cccc3c1C(=O)N(C1CCC(=O)NC1=O)C3=O)c1nnc(C)n1-2 (some centres not stated)	107 and 80

Same assay, conditions: 24 h, 10 µM, compound concentration 10 uM

Structure (SMILES)	Population Apoptotic (%)	Population Healthy Nuclei (%)	Population Hoechst High Intensity Objects (%)	Population Membrane Permeable-Phenotype (%)	Population Mitochondria Different-Phenotype (%)	Population Mitotic Cells (%)	Population Normal (%)	Population Pyknosed Nuclei (%)	Population Tubulin-Different-Phenotype (%)	Total Cell Count
O=C(Nc1cc(-c2ccccc2)nn1-c1ccccc1F)c1ccc([N+](=O)[O-])cc1	26% and 28%	76% and 53%	4% and 6%	1% and 9%	7% and 1%	73% and 72%	95% and 93%	16% and 18%	49% and 69%	163 and 147
Cc1sc2c(c1C)C(c1ccc(Cl)cc1)=N[C@@H](CC(=O)NCCCCCCCCNC(=O)COc1cccc3c1C(=O)N(C1CCC(=O)NC1=O)C3=O)c1nnc(C)n1-2 (some centres not stated)	67% and 44%	38% and 32%	13% and 12%	–	9% and 20%	32% and 55%	86% and 87%	41% and 42%	47% and 68%	154 and 103

Same assay, conditions: 24 h, 10 µM, compound concentration 10 uM

Structure (SMILES)	Population Fragmented Nuclei (%)
Cc1sc2c(c1C)C(c1ccc(Cl)cc1)=N[C@@H](CC(=O)NCCCCCCCCNC(=O)COc1cccc3c1C(=O)N(C1CCC(=O)NC1=O)C3=O)c1nnc(C)n1-2 (some centres not stated)	20% and 25%

Same assay, conditions: 48 h, 1 µM, compound concentration 1 uM

Structure (SMILES)	Population Apoptotic (%)	Population Fragmented Nuclei (%)	Population Healthy Nuclei (%)	Population Hoechst High Intensity Objects (%)	Population Membrane Permeable-Phenotype (%)	Population Mitochondria Different-Phenotype (%)	Population Mitotic Cells (%)	Population Normal (%)	Population Pyknosed Nuclei (%)	Population Tubulin-Different-Phenotype (%)
O=C(Nc1cc(-c2ccccc2)nn1-c1ccccc1F)c1ccc([N+](=O)[O-])cc1	54% and 55%	23% and 30%	67% and 53%	7	1% and 5%	0% and 4%	45% and 44%	92%	8% and 15%	18% and 54%
Cc1sc2c(c1C)C(c1ccc(Cl)cc1)=N[C@@H](CC(=O)NCCCCCCCCNC(=O)COc1cccc3c1C(=O)N(C1CCC(=O)NC1=O)C3=O)c1nnc(C)n1-2 (some centres not stated)	88% and 93%	41% and 42%	24% and 37%	–	–	0% and 20%	12% and 6%	72% and 91%	33% and 20%	33% and 82%

Same assay, conditions: 48 h, 1 µM, compound concentration 1 uM

Structure (SMILES)	Total Cell Count
O=C(Nc1cc(-c2ccccc2)nn1-c1ccccc1F)c1ccc([N+](=O)[O-])cc1	145 and 183
Cc1sc2c(c1C)C(c1ccc(Cl)cc1)=N[C@@H](CC(=O)NCCCCCCCCNC(=O)COc1cccc3c1C(=O)N(C1CCC(=O)NC1=O)C3=O)c1nnc(C)n1-2 (some centres not stated)	102 and 85

Same assay, conditions: 48 h, 10 µM, compound concentration 10 uM

Structure (SMILES)	Population Apoptotic (%)	Population Fragmented Nuclei (%)	Population Healthy Nuclei (%)	Population Hoechst High Intensity Objects (%)	Population Membrane Permeable-Phenotype (%)	Population Mitochondria Different-Phenotype (%)	Population Mitotic Cells (%)	Population Normal (%)	Population Pyknosed Nuclei (%)	Population Tubulin-Different-Phenotype (%)
O=C(Nc1cc(-c2ccccc2)nn1-c1ccccc1F)c1ccc([N+](=O)[O-])cc1	66% and 52%	16% and 31%	70% and 54%	7% and 5%	3% and 6%	3%	33% and 47%	92% and 94%	12% and 14%	55% and 66%
Cc1sc2c(c1C)C(c1ccc(Cl)cc1)=N[C@@H](CC(=O)NCCCCCCCCNC(=O)COc1cccc3c1C(=O)N(C1CCC(=O)NC1=O)C3=O)c1nnc(C)n1-2 (some centres not stated)	86% and 57%	40% and 38%	20% and 38%	38% and 15%	5% and 14%	10% and 14%	–	61% and 84%	38% and 23%	55% and 80%

Same assay, conditions: 48 h, 10 µM, compound concentration 10 uM

Structure (SMILES)	Total Cell Count
O=C(Nc1cc(-c2ccccc2)nn1-c1ccccc1F)c1ccc([N+](=O)[O-])cc1	160 and 153
Cc1sc2c(c1C)C(c1ccc(Cl)cc1)=N[C@@H](CC(=O)NCCCCCCCCNC(=O)COc1cccc3c1C(=O)N(C1CCC(=O)NC1=O)C3=O)c1nnc(C)n1-2 (some centres not stated)	156 and 108
